Published values gathered from unrelated publications.
Lines come from different studies, so protocols differ.
Read-out: cell growth or viability

SMILES | cell line | test | conditions | quantity | value
CC(C)Nc1ccnc(Nc2cccc(-c3cccnc3)c2)n1 | BJ | ATP luminescence | 72 h | EC50 | > 17 µM
COc1cc(-c2ccc(-c3ccc(C(=N)N)nc3)s2)cc(OC)c1OC | OVCAR-3 | SRB |  | GI50 | 2.6 µM
CC#CC(=O)N1CC[C@@H](n2cc(-c3ccc(Oc4c(F)cccc4F)cc3)c3c(N)n[nH]c(=O)c32)C1 | UPN1 | ATP luminescence | 72 h | GI50 | 2.21 µM
COc1ccc(-c2ccc(-c3ccc(C(=N)N)nc3)s2)cc1 | ACHN |  |  | GI50 | 1.84 µM
CN(C)C/C=C/C(=O)Nc1cc2c(Nc3ccc(F)c(Cl)c3)ncnc2cc1O[C@H]1CCOC1 | KB-C2 | ATP luminescence | 3 µM, 12 days, 3D culture | viability | 67.7%
O=C(Nc1cncc(-c2nc3ccccc3s2)c1)c1cc([N+](=O)[O-])c(N2CCNCC2)cc1Cl | BJ | ATP luminescence |  | EC50 | > 15.3 µM
Oc1ccc(Nc2nc(-c3ccc(Cl)cc3)cs2)cc1 | 1205Lu | MTS | 48 h | IC50 | 86.3 µM
CCNc1ccnc(Nc2cccc(-c3cccnc3)c2)n1 | BJ | ATP luminescence | 72 h | EC50 | > 21 µM
Cc1cc(Cl)c(Cl)cc1NC(=O)c1ccc(N2CCNCC2)nc1 | BJ | ATP luminescence |  | EC50 | > 24 µM
C[C@]12CC[C@@H]3c4ccc(O)cc4CC[C@H]3[C@@H]1CC[C@@H]2O | OVCAR-3 | ATP luminescence | 72 h | EC90 | 76.1 µM
c1cc(Nc2nccc(NC3CCCCC3)n2)cc(-c2ncco2)c1 | BJ | ATP luminescence | 72 h | EC50 | > 45 µM
C=CC(=O)N1CCC[C@@H](n2nc(-c3ccc(Oc4ccccc4)cc3)c3c(N)ncnc32)C1 | UPN1 | ATP luminescence | 72 h | GI50 | 4.87 µM
COC(=O)[C@H](C)Nc1ccnc(Nc2cccc(-c3cccnc3)c2)n1 | BJ | ATP luminescence | 72 h | EC50 | > 8 µM
CC(=O)c1c(C)c2cnc(Nc3ccc(N4CCNCC4)cn3)nc2n(C2CCCC2)c1=O | MDA-MB-157 | resazurin |  | GI50 | > 5 µM
